This passage reports EC50 results from ChEMBL document CHEMBL1123861, “Antitumor agents. 89. Psychorubrin, a new cytotoxic naphthoquinone from Psychotria rubra and its structure-activity relationships” (1987).

Structures are written as SMILES. ≈ marks a conversion by molar mass, not a printed value.

In this assay the test system is KB. The experiment in a line: Evaluated for cytotoxicity in the KB cell culture assay. It counts as functional. The note with it: Homo sapiens, read-out: ED50 (the source's name). An outline of the steps: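 Cytotoxicity screen per NIH protocol. 10^4 tumor cells grown in MEM with 10% fetal calf serum; penicillin and streptomycin given on day 3. Drug tested at 0.1 to 20 µg/mL (N = 4). Viable cells counted by trypan blue exclusion and expressed as % of the 0.05% Tween 80-water control. ED50 estimated from a semi-log plot of concentration vs % viable cells.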
With `CC(C)=CCC1=C(O)C(=O)c2ccccc2C1=O` [LAPACHOL], the EC50 was 4.4 µg/mL (≈ 18.2 µM).
Turning to `Cc1cc2c(o1)-c1ccccc1C(=O)C2=O`, the EC50 turned out to be 0.6 µg/mL (≈ 2.83 µM).
Then `C/C=C/C1=C(OC(=O)c2ccccc2)C(=O)c2ccccc2C1=O`, with 5.1 µg/mL (≈ 16 µM); and `C/C=C/C1=C(O)C(=O)c2ccccc2C1=O`, with 14 µg/mL (≈ 65.4 µM); and `CC(=O)OC1CCC2=C(O1)C(=O)c1ccccc1C2=O` (stereo not drawn), with 10 µg/mL (≈ 36.7 µM).
As to `COC1CCC2=C(O1)C(=O)c1ccccc1C2=O` (stereo not drawn), the EC50 worked out at 11 µg/mL (≈ 45 µM).
As for `C=C/C=C1/C(=O)C(=O)c2ccccc2C1=O`, the figure is 0.4 µg/mL (≈ 1.88 µM).
On to `O=C1C2=C(OC(O)CC2)C(=O)c2ccccc21` (stereo not drawn), for which the EC50 was found to be 20 µg/mL (≈ 86.9 µM).
Turning to `Cc1cc2c(o1)C(=O)c1ccccc1C2=O`, the EC50 is 0.3 µg/mL (≈ 1.41 µM).
As for `CC(O)c1cc2c(o1)C(=O)c1ccccc1C2=O` (stereo not drawn), the figure is 2 µg/mL (≈ 8.26 µM).
As for `CC(=O)c1cc2c(o1)C(=O)c1ccccc1C2=O` [NAPABUCASIN], the figure is 1 µg/mL (≈ 4.16 µM).
In the case of `C/C=C/C1=C(OC(=O)CC)C(=O)c2ccccc2C1=O`, the EC50 worked out at 6.5 µg/mL (≈ 24 µM).
As for `O=C1C2=C(OC(Cl)CC2)C(=O)c2ccccc21` (stereo not drawn), the figure is 9.3 µg/mL (≈ 37.4 µM); as for `O=C1C2=C(OCCC2)C(=O)c2ccccc21`, 8 µg/mL (≈ 37.3 µM).
As to `CC(=O)OC1CC2=C(CO1)C(=O)c1ccccc1C2=O` (stereo not drawn), the EC50 worked out at 5 µg/mL (≈ 18.4 µM).
Then `C/C=C/C1=C(OC(C)=O)C(=O)c2ccccc2C1=O`, with 5.1 µg/mL (≈ 19.9 µM).
Turning to `O=C1C2=C(CC(O)OC2)C(=O)c2ccccc21` (stereo not drawn), the EC50 amounted to 3 µg/mL (≈ 13 µM).
As for `O=C1C2=C(OCC=C2)C(=O)c2ccccc21`, the EC50 turned out to be 0.4 µg/mL (≈ 1.88 µM).
